According to ChEMBL document CHEMBL4325889, “Natural products hybrids: 3,5,4'-Trimethoxystilbene-5,6,7-trimethoxyflavone chimeric analogs as potential cytotoxic agents against diverse human cancer cells” (Eur J Med Chem, 2019):

Experiments:
Format in all cases: functional
SF-295 = assay: Growth inhibition of human SF295 cells at 10 uM after 48 hrs by SRB assay relative to control; conditions: SF-295, 48 h, read-out: GI
Summary of the method: (§1)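 Screened at the National Cancer Institute by the standard NCI protocol using the sulforhodamine B assay, which measures cellular protein. Single dose of 10 µM. Result is percent growth inhibition; values above 100% mean cell number fell below the initial population. Values are the average of duplicates.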

SK-MEL-2 = assay: Growth inhibition of human SK-MEL-2 cells at 10 uM after 48 hrs by SRB assay relative to control; conditions: SK-MEL-2, 48 h, read-out: GI; summary of the method: as §1
BT-549 = assay: Growth inhibition of human BT549 cells at 10 uM after 48 hrs by SRB assay relative to control; conditions: BT-549, 48 h, read-out: GI; summary of the method: as §1
NCI-H522 = assay: Growth inhibition of human NCI-H522 cells at 10 uM after 48 hrs by SRB assay relative to control; conditions: NCI-H522, 48 h, read-out: GI; summary of the method: as §1
NCI-H23 = assay: Growth inhibition of human NCI-H23 cells at 10 uM after 48 hrs by SRB assay relative to control; conditions: NCI-H23, 48 h, read-out: GI; summary of the method: as §1
SR = assay: Growth inhibition of human SR cells at 10 uM after 48 hrs by SRB assay relative to control; conditions: read-out: GI
Summary of the method: (§2)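 NCI screen against its human cancer cell line panel by the standard NCI protocol, SRB protein stain. Single dose of 10 μM. Percent growth inhibition versus control; values above 100% mean the cell population fell below the starting number. Each value is the mean of duplicates.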

HOP-92 = assay: Growth inhibition of human HOP92 cells at 10 uM after 48 hrs by SRB assay relative to control; conditions: HOP-92, 48 h, read-out: GI; summary of the method: as §1
NCI/ADR-RES = assay: Growth inhibition of human NCI/ADR-RES cells at 10 uM after 48 hrs by SRB assay relative to control; conditions: read-out: GI; summary of the method: as §1
CCRF-CEM = assay: Growth inhibition of human CCRF-CEM cells at 10 uM after 48 hrs by SRB assay relative to control; conditions: read-out: GI; summary of the method: as §1
DU-145 = assay: Growth inhibition of human DU145 cells at 10 uM after 48 hrs by SRB assay relative to control; conditions: DU-145, 48 h, read-out: GI; summary of the method: as §1
LOX IMVI = assay: Growth inhibition of human LOXIMVI cells at 10 uM after 48 hrs by SRB assay relative to control; conditions: read-out: GI; summary of the method: as §1
CAKI-1 = assay: Growth inhibition of human Caki1 cells at 10 uM after 48 hrs by SRB assay relative to control; conditions: CAKI-1, 48 h, read-out: GI; summary of the method: as §1
Hs-578T = assay: Growth inhibition of human Hs 578T cells at 10 uM after 48 hrs by SRB assay relative to control; conditions: read-out: GI; summary of the method: as §1
PC-3 = assay: Growth inhibition of human PC3 cells at 10 uM after 48 hrs by SRB assay relative to control; conditions: PC-3, 48 h, read-out: GI; summary of the method: as §1
HL-60(TB) = assay: Growth inhibition of human HL-60(TB) cells at 10 uM after 48 hrs by SRB assay relative to control; conditions: HL-60, 48 h, read-out: GI
Summary of the method: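 Run at NCI under its standard single-dose protocol against a leukemia cell panel. Cells were exposed to 10 µM; growth was read by sulforhodamine B staining of cellular protein and expressed as % growth inhibition versus untreated control. Values above 100% mean the cell population fell below the starting count (cytocidal). Each value is the average of duplicates.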

MCF7 = assay: Growth inhibition of human MCF7 cells at 10 uM after 48 hrs by SRB assay relative to control; conditions: MCF7, 48 h, read-out: GI; summary of the method: as §1
SW-620 = assay: Growth inhibition of human SW620 cells at 10 uM after 48 hrs by SRB assay relative to control; conditions: SW-620, 48 h, read-out: GI; summary of the method: as §2
SK-MEL-5 = assay: Growth inhibition of human SK-MEL-5 cells at 10 uM after 48 hrs by SRB assay relative to control; conditions: SK-MEL-5, 48 h, read-out: GI; summary of the method: as §1
U-251 = assay: Growth inhibition of human U251 cells at 10 uM after 48 hrs by SRB assay relative to control; conditions: U-251, 48 h, read-out: GI; summary of the method: as §2
SK-MEL-28 = assay: Growth inhibition of human SK-MEL-28 cells at 10 uM after 48 hrs by SRB assay relative to control; conditions: SK-MEL-28, 48 h, read-out: GI; summary of the method: as §1
MOLT-4 = assay: Growth inhibition of human MOLT4 cells at 10 uM after 48 hrs by SRB assay relative to control; conditions: MOLT-4, 48 h, read-out: GI; summary of the method: as §1
IGROV-1 = assay: Growth inhibition of human IGROV1 cells at 10 uM after 48 hrs by SRB assay relative to control; conditions: IGROV-1, 48 h, read-out: GI; summary of the method: as §1
HCC 2998 = assay: Growth inhibition of human HCC2998 cells at 10 uM after 48 hrs by SRB assay relative to control; conditions: HCC 2998, 48 h, read-out: GI; summary of the method: as §1
OVCAR-4 = assay: Growth inhibition of human OVCAR4 cells at 10 uM after 48 hrs by SRB assay relative to control; conditions: OVCAR-4, 48 h, read-out: GI; summary of the method: as §1
OVCAR-3 = assay: Growth inhibition of human OVCAR3 cells at 10 uM after 48 hrs by SRB assay relative to control; conditions: OVCAR-3, 48 h, read-out: GI; summary of the method: as §1
UACC-257 = assay: Growth inhibition of human UACC257 cells at 10 uM after 48 hrs by SRB assay relative to control; conditions: UACC-257, 48 h, read-out: GI; summary of the method: as §2
K562 = assay: Growth inhibition of human K562 cells at 10 uM after 48 hrs by SRB assay relative to control; conditions: K562, 48 h, read-out: GI; summary of the method: as §1
MDA-MB-468 = assay: Growth inhibition of human MDA-MB-468 cells at 10 uM after 48 hrs by SRB assay relative to control; conditions: MDA-MB-468, 48 h, read-out: GI; summary of the method: as §1
SF-539 = assay: Growth inhibition of human SF539 cells at 10 uM after 48 hrs by SRB assay relative to control; conditions: SF-539, 48 h, read-out: GI; summary of the method: as §1
RXF 393 = assay: Growth inhibition of human RXF393 cells at 10 uM after 48 hrs by SRB assay relative to control; conditions: RXF 393, 48 h, read-out: GI; summary of the method: as §1
SNB-75 = assay: Growth inhibition of human SNB75 cells at 10 uM after 48 hrs by SRB assay relative to control; conditions: SNB-75, 48 h, read-out: GI; summary of the method: as §2
RPMI-8226 = assay: Growth inhibition of human RPMI8226 cells at 10 uM after 48 hrs by SRB assay relative to control; conditions: RPMI-8226, 48 h, read-out: GI; summary of the method: as §1
OVCAR-5 = assay: Growth inhibition of human OVCAR5 cells at 10 uM after 48 hrs by SRB assay relative to control; conditions: OVCAR-5, 48 h, read-out: GI; summary of the method: as §1

SMILES	inhibition of growth at 10 µM (SF-295) [%]	inhibition of growth at 10 µM (SK-MEL-2) [%]	inhibition of growth at 10 µM (BT-549) [%]	inhibition of growth at 10 µM (NCI-H522) [%]	inhibition of growth at 10 µM (NCI-H23) [%]	inhibition of growth at 10 µM (SR) [%]	inhibition of growth at 10 µM (HOP-92) [%]	inhibition of growth at 10 µM (NCI/ADR-RES) [%]	inhibition of growth at 10 µM (CCRF-CEM) [%]	inhibition of growth at 10 µM (DU-145) [%]	inhibition of growth at 10 µM (LOX IMVI) [%]	inhibition of growth at 10 µM (CAKI-1) [%]	inhibition of growth at 10 µM (Hs-578T) [%]	inhibition of growth at 10 µM (PC-3) [%]	inhibition of growth at 10 µM (HL-60(TB)) [%]	inhibition of growth at 10 µM (MCF7) [%]	inhibition of growth at 10 µM (SW-620) [%]	inhibition of growth at 10 µM (SK-MEL-5) [%]	inhibition of growth at 10 µM (U-251) [%]	inhibition of growth at 10 µM (SK-MEL-28) [%]	further results
COc1ccccc1NC(=O)c1cccc(-c2cc(=O)c3c(O)c(OC)c(OC)cc3o2)c1	10.8	14.1	10.8	26.6	13.9	21.5	15.8	19.8	39.8	5.49	16.7	6.75	3.9	25.1	9.41	7.54	-0.74	3.77	-0.16	5.62	inhibition of growth at 10 µM (MOLT-4): 27.9%; inhibition of growth at 10 µM (IGROV-1): -5.97%; inhibition of growth at 10 µM (HCC 2998): -2.45%; inhibition of growth at 10 µM (OVCAR-4): 3.74%; inhibition of growth at 10 µM (OVCAR-3): -0.89%; inhibition of growth at 10 µM (UACC-257): 1.19%; inhibition of growth at 10 µM (K562): 22.1%; inhibition of growth at 10 µM (MDA-MB-468): 9.38%; inhibition of growth at 10 µM (SF-539): 6.01%; inhibition of growth at 10 µM (RXF 393): 21.8%; inhibition of growth at 10 µM (SNB-75): 13%; inhibition of growth at 10 µM (RPMI-8226): 45.4%; inhibition of growth at 10 µM (OVCAR-5): 8.1%
COc1cc2oc(-c3cccc(NC(=O)c4ccc5c(c4)OCO5)c3)cc(=O)c2c(O)c1OC	19	6.66	24.5	41.5	13.4	19	38.5	14.8	11.7	2.12	5.74	34.4	26.1	22.6	14	11.4	-1.42	25.9	27.1	15.2	inhibition of growth at 10 µM (MOLT-4): 15.8%; inhibition of growth at 10 µM (IGROV-1): 5.56%; inhibition of growth at 10 µM (HCC 2998): 9.76%; inhibition of growth at 10 µM (OVCAR-4): 25.8%; inhibition of growth at 10 µM (OVCAR-3): -4.7%; inhibition of growth at 10 µM (UACC-257): 17.2%; inhibition of growth at 10 µM (K562): 15%; inhibition of growth at 10 µM (MDA-MB-468): 17.6%; inhibition of growth at 10 µM (SF-539): 77.4%; inhibition of growth at 10 µM (RXF 393): 32.6%; inhibition of growth at 10 µM (SNB-75): 47.6%; inhibition of growth at 10 µM (RPMI-8226): 20.6%; inhibition of growth at 10 µM (OVCAR-5): 13.7%
